Results as given in ChEMBL document CHEMBL4321819, “Simple Structural Modifications Converting a Bona fide MDM2 PROTAC Degrader into a Molecular Glue Molecule: A Cautionary Tale in the Design of PROTAC Degraders” (J Med Chem, 2019).
Calls of active or inactive are those of the source. The rule behind the calls is not given here.

Assays:
MDA-MB-468 [1] = test: Antiproliferative activity against human MDA-MB-468 cells harboring mutant p53 assessed as cell growth inhibition without interaction with cereblon after 4 days by WST-8 assay; assay type: functional, cell-based; conditions: MDA-MB-468, 96 h
MDA-MB-231 [2] = test: Antiproliferative activity against human MDA-MB-231 cells harboring mutant p53 assessed as cell growth inhibition without interaction with cereblon after 4 days by WST-8 assay; assay type: functional, cell-based; conditions: MDA-MB-231, 96 h
[3] = Antiproliferative activity against human RS4:11/IRMI-2 cells harboring p53 hotspot mutation Y236H/R249G assessed as cell growth inhibition without interaction with cereblon after 4 days by WST-8 assay; assay type: functional, cell-based; conditions: RS4-11, 96 h
Method in brief: (§1)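 Leukemia cells seeded at 10000–20000 cells/well, breast cancer lines at 5000–10000 cells/well. Serially diluted compound added, then 4 days at 37 °C, 5% CO2. Growth read with WST-8 reagent after at least 1 h, absorbance at 450 nm. RS4;11, MOLM-13 and breast lines were grown in RPMI 1640; MV-4-11 and HL-60 in IMDM; all with 10% FBS. Mean ± SE, at least three independent experiments.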

RS4-11 [4] = test: Antiproliferative activity against human RS4:11 cells expressing wild type p53 assessed as cell growth inhibition without interaction with cereblon after 4 days by WST-8 assay; assay type: functional, cell-based; conditions: RS4-11, 96 h; method in brief: as §1
[5] = Antiproliferative activity against human RS4:11/IRMI-2 cells harboring p53 hotspot mutation Y236H/R249G assessed as cell growth inhibition after 4 days by WST-8 assay; assay type: functional, cell-based; conditions: RS4-11, 96 h; method in brief: as §1
RS4-11 [6] = test: Antiproliferative activity against human RS4:11 cells expressing wild type p53 assessed as cell growth inhibition after 4 days by WST-8 assay; assay type: functional, cell-based; conditions: RS4-11, 96 h; method in brief: as §1
[7] = target: Eukaryotic peptide chain release factor GTP-binding subunit ERF3A (Homo sapiens, UniProt P15170); test: Induction of GSPT1 degradation in human RS4:11 cells measured after 24 hrs by Western blot analysis; assay type: cell-based
[8] = target: T1, Protein cereblon/Eukaryotic peptide chain release factor GTP-binding subunit ERF3A/DNA damage-binding protein 1/Cullin-4A (Homo sapiens) (UniProt Q96SW2+Q16531+Q13619+P15170); test: Protac activity at GSPT1/CUL4/DDB1/CRBN in human RS4:11 cells expressing wild type p53 assessed as decrease in GSPT1 protein level after 2 hrs by Western blot analysis; assay type: cell-based
Method in brief: (§2)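 RS4;11 (wild-type p53) or RS4;11/IRMI-2 (MDM2 inhibitor-resistant derivative, mutant p53) cells kept in RPMI 1640 with 10% FBS at 37 °C, 5% CO₂. 2×10^6 cells/well treated at the indicated concentrations and times, then lysed in ice-cold lysis buffer with protease inhibitor. GSPT1 detected by Western blot with a specific antibody.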

[9] = target: T1, Protein cereblon/Eukaryotic peptide chain release factor GTP-binding subunit ERF3A/DNA damage-binding protein 1/Cullin-4A (Homo sapiens); test: Protac activity at GSPT1/CUL4/DDB1/CRBN in human RS4:11/IRMI-2 cells harboring p53 hotspot mutation Y236H/R249G assessed as decrease in GSPT1 protein level after 2 hrs by Western blot analysis; assay type: cell-based; method in brief: as §2
[10] = target: T1, Protein cereblon/Eukaryotic peptide chain release factor GTP-binding subunit ERF3A/DNA damage-binding protein 1/Cullin-4A (Homo sapiens); test: Protac activity at GSPT1/CUL4/DDB1/CRBN in human RS4:11 cells expressing wild type p53 assessed as decrease in GSPT1 protein level at 1 to 3 uM after 24 hrs by Western blot analysis; assay type: cell-based; method in brief: as §2
[11] = target: T1, Protein cereblon/Eukaryotic peptide chain release factor GTP-binding subunit ERF3A/DNA damage-binding protein 1/Cullin-4A (Homo sapiens); test: Protac activity at GSPT1/CUL4/DDB1/CRBN in human RS4:11/IRMI-2 cells harboring p53 hotspot mutation Y236H/R249G assessed as decrease in GSPT1 protein level at 1 to 3 uM after 24 hrs by Western blot analysis; assay type: cell-based; method in brief: as §2
[12] = Antiproliferative activity against human RS4:11/IRMI-2 cells harboring p53 hotspot mutation Y236H/R249G assessed as MDM2-independent cell growth inhibition after 4 days by WST-8 assay; assay type: functional, cell-based; conditions: RS4-11, 96 h; method in brief: as §1
[13] = target: E3 ubiquitin-protein ligase Mdm2 (Homo sapiens, UniProt Q00987); test: Displacement of PMDM6-F fluorescent probe from human recombinant His-tagged MDM2 (1 to 118 residues) after 15 mins by fluorescence polarization assay
Method in brief: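 Recombinant human His-tagged MDM2 (residues 1–118) with a FAM-labelled p53-based peptide as fluorescent probe; competitive fluorescence-polarization binding. Mean ± standard error from at least three independent experiments.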

RS4-11 [14] = test: Antiproliferative activity against human RS4:11 cells expressing wild type p53 assessed as MDM2-independent cell growth inhibition after 4 days by WST-8 assay; assay type: functional, cell-based; conditions: RS4-11, 96 h; method in brief: as §1
MDA-MB-468 [15] = test: Antiproliferative activity against human MDA-MB-468 cells transfected with CRBN siRNA LQ-021086-11-0002 assessed as cell growth inhibition after 4 days by WST-8 assay; assay type: functional, cell-based; conditions: MDA-MB-468, 96 h
Method in brief: (§3)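 MDA-MB-231 or MDA-MB-468 cells transfected for 2 days using Lipofectamine RNAiMAX with MDM2 siRNA, one of two CRBN siRNAs, or non-targeting control siRNA. Compound then added and growth read by WST-8 at 450 nm.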

MDA-MB-468 [16] = test: Antiproliferative activity against human MDA-MB-468 cells transfected with CRBN siRNA LQ-021086-10-0002 assessed as cell growth inhibition after 4 days by WST-8 assay; assay type: functional, cell-based; conditions: MDA-MB-468, 96 h; method in brief: as §3
MDA-MB-231 [17] = test: Antiproliferative activity against human MDA-MB-231 cells transfected with CRBN siRNA LQ-021086-11-0002 assessed as cell growth inhibition after 4 days by WST-8 assay; assay type: functional, cell-based; conditions: MDA-MB-231, 96 h; method in brief: as §3
MDA-MB-231 [18] = test: Antiproliferative activity against human MDA-MB-231 cells transfected with CRBN siRNA LQ-021086-10-0002 assessed as cell growth inhibition after 4 days by WST-8 assay; assay type: functional, cell-based; conditions: MDA-MB-231, 72 h, in the assay text read “after 3 days” for “after 4 days”; method in brief: as §3
MDA-MB-231 [19] = test: Antiproliferative activity against human MDA-MB-231 cells assessed as cell growth inhibition after 4 days in presence of control siRNA for 3 days followed by compound treatment by WST-8 assay; assay type: functional, cell-based
MDA-MB-468 [20] = test: Antiproliferative activity against human MDA-MB-468 cells assessed as cell growth inhibition after 4 days in presence of control siRNA for 3 days followed by compound treatment by WST-8 assay; assay type: functional, cell-based

T1 sequence (P15170 whole entry, looked up): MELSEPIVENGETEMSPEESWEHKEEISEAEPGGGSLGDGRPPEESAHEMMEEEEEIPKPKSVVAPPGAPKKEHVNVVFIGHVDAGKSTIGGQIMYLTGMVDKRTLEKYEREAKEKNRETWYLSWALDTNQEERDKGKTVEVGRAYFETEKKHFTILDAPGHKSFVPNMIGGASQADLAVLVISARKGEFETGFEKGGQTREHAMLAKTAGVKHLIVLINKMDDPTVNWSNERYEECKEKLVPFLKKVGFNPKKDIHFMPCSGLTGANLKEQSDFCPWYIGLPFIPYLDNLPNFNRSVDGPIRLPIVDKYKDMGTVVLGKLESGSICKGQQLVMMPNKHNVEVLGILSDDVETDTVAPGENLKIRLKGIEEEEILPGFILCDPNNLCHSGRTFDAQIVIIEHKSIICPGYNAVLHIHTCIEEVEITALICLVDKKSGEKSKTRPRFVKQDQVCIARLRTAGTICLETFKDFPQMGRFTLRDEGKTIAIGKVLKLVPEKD
T1 sequence (Q13619 whole entry, looked up): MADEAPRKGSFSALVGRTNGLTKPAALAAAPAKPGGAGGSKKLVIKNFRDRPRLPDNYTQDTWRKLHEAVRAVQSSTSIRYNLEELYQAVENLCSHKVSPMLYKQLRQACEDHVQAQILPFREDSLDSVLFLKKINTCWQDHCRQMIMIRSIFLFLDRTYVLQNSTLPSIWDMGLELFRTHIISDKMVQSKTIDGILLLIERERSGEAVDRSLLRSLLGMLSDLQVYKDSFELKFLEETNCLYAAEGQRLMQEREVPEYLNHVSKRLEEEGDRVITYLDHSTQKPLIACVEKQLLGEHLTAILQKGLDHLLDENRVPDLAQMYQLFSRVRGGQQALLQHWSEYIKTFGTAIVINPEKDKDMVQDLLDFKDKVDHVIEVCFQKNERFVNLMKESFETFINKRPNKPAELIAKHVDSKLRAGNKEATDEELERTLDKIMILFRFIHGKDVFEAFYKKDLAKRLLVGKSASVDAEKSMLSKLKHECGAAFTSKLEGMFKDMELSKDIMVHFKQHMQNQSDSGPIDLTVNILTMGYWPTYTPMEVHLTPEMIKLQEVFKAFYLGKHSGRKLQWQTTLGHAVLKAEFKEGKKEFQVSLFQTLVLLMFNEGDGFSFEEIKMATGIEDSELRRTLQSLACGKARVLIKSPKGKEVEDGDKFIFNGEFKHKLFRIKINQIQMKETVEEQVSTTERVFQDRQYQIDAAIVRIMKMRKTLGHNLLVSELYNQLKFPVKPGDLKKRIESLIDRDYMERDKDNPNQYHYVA
T1 sequence (Q16531 whole entry, looked up): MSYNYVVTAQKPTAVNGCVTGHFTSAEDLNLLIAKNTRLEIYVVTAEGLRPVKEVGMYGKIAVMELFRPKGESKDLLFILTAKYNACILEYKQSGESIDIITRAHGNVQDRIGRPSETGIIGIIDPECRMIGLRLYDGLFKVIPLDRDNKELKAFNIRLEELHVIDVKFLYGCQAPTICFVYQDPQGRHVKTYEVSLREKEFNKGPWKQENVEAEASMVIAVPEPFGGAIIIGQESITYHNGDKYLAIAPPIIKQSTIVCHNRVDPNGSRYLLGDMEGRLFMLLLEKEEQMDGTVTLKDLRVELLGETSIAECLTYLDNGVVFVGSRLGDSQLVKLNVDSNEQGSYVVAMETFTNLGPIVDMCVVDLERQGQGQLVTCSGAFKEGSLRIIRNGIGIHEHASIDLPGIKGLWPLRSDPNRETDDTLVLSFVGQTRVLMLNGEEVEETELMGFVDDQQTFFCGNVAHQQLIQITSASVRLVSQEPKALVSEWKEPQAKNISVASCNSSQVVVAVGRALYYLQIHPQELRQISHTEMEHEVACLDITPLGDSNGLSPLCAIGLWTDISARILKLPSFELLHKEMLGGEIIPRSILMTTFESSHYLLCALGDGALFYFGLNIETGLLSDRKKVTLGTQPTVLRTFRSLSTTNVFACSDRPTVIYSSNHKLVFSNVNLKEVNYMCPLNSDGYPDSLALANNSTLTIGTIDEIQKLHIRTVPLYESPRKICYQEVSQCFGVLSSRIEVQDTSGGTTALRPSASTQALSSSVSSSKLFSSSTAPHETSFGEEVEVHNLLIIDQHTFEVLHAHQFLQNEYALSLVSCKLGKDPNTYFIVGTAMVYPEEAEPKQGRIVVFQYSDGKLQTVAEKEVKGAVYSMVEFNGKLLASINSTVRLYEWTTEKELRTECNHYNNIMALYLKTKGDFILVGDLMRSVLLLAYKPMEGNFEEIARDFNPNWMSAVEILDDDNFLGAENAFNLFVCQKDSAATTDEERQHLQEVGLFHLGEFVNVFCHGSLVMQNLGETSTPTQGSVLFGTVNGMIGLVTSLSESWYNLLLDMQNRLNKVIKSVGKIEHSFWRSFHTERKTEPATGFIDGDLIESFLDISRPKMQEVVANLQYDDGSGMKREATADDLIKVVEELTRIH
T1 sequence (Q96SW2 whole entry, looked up): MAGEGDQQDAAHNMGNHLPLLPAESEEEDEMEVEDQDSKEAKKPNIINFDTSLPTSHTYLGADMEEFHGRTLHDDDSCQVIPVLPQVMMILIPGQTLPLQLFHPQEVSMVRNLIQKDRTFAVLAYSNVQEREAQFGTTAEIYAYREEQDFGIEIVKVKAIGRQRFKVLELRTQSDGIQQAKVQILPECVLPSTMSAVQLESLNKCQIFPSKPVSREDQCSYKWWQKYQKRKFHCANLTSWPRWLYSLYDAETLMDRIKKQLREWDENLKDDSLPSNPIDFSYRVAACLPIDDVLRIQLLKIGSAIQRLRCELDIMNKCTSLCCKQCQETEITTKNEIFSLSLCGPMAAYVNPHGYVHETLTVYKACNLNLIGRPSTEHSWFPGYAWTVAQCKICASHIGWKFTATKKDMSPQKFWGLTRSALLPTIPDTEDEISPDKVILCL
Eukaryotic peptide chain release factor GTP-binding subunit ERF3A, sequence (P15170 whole entry): as the sequence (P15170 whole entry, looked up) above
E3 ubiquitin-protein ligase Mdm2, sequence (Q00987 whole entry, the tested form may be a part): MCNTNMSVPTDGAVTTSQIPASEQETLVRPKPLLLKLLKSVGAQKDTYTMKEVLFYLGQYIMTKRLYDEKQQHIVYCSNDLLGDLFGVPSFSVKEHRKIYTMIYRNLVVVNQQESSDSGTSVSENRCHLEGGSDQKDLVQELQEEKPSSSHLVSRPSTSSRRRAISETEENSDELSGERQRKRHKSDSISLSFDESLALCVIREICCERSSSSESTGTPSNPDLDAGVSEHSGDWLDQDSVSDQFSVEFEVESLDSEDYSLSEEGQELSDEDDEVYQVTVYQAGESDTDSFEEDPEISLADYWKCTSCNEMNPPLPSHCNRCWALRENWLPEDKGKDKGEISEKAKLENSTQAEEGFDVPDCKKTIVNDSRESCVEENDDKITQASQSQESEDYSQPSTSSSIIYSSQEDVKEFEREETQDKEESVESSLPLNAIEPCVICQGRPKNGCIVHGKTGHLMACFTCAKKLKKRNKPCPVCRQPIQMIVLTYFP

| SMILES | IC50 [5] [nM] | IC50 (RS4-11 [6]) [nM] | DC50 [7] [nM] | Activity [8] | Activity [9] | IC50 [13] [nM] | other results |
| --- | --- | --- | --- | --- | --- | --- | --- |
| CN1C(=O)CCC(N2Cc3c(CCCCCNC(=O)[C@@H]4NC5(CCCCC5)[C@@]5(C(=O)Nc6cc(Cl)ccc65)[C@H]4c4cccc(Cl)c4F)cccc3C2=O)C1=O (some centres undefined) | – | – | – | – | – | – | IC50 (MDA-MB-468 [1]): > 10 µM; IC50 (MDA-MB-231 [2]): > 10 µM; IC50 [3]: 6.85 µM; IC50 (RS4-11 [4]): 2490 nM |
| O=C1CCC(N2Cc3c(CCCOCCOCCNC(=O)[C@@H]4NC5(CCCCC5)[C@@]5(C(=O)Nc6cc(Cl)ccc65)[C@H]4c4cccc(Cl)c4F)cccc3C2=O)C(=O)N1 (some centres undefined) | 4.9 | 4.9 | 1.2 | Active | Active | – | – |
| O=C1CCC(N2Cc3c(NC(=O)[C@@H]4NC5(CCCCC5)[C@@]5(C(=O)Nc6cc(Cl)ccc65)[C@H]4c4cccc(Cl)c4F)cccc3C2=O)C(=O)N1 (some centres undefined) | 2580 | 760 | 2300 | – | – | – | Activity [10]: Active; Activity [11]: Active |
| O=C1CCC(N2Cc3c(CCCOCCNC(=O)[C@@H]4NC5(CCCCC5)[C@@]5(C(=O)Nc6cc(Cl)ccc65)[C@H]4c4cccc(Cl)c4F)cccc3C2=O)C(=O)N1 (some centres undefined) | 3.5 | 3.6 | 1.8 | Active | Active | – | – |
| O=C1CCC(N2Cc3c(CCCCCNC(=O)[C@@H]4NC5(CCCCC5)[C@@]5(C(=O)Nc6ccccc65)[C@H]4c4ccccc4)cccc3C2=O)C(=O)N1 (some centres undefined) | – | – | – | – | – | > 20000 | IC50 [12]: 60.9 nM; IC50 (RS4-11 [14]): 48.6 nM |
| O=C(O)c1ccc(NC(=O)[C@@H]2NC3(CCCCC3)[C@@]3(C(=O)Nc4cc(Cl)ccc43)[C@H]2c2cccc(Cl)c2F)cc1 | – | – | – | – | – | 9.5 | IC50 (MDA-MB-468 [15]): > 3000 nM; IC50 (MDA-MB-468 [16]): > 3000 nM; IC50 (MDA-MB-231 [17]): > 3000 nM; IC50 (MDA-MB-231 [18]): > 3000 nM; IC50 (MDA-MB-231 [19]): > 3000 nM; IC50 (MDA-MB-468 [20]): > 3000 nM |
